Published values of several laboratories.
Each line is one published result; the experiments were not run side by side. pIC50: −log10 of the molar value.
Read-out: cell growth or viability

| SMILES | cell line | test | setting | pIC50 |
| --- | --- | --- | --- | --- |
| CC1(C)CCC(CN2CCN(c3ccc(C(=O)NS(=O)(=O)c4ccc(NCC5CCOCC5)c([N+](=O)[O-])c4)c(Oc4cnc5[nH]ccc5c4)c3)CC2)=C(c2ccc(Cl)cc2)C1 | MB002 |  | 7 days | < 5.00 |
| CC(=NN=c1scc(-c2ccccc2)n1C)c1c(O)c2ccccc2oc1=O | human Skin fibroblast | MTT | 48 h | < 4.00 |
| CN1CCN(CCOc2cc(OC3CCOCC3)c3c(Nc4c(Cl)ccc5c4OCO5)ncnc3c2)CC1 | HD-MB03 |  | 7 days | < 5.00 |
| O=C(N/N=C/c1c(O)ccc2ccccc12)c1cc(-c2ccc3ccccc3c2)n[nH]1 | WM278 | MTS | 48 h | 5.10 |
| CC(=O)c1sc(=NN=C(C)c2c(O)c3ccccc3oc2=O)[nH]c1C | human Skin fibroblast | MTT | 48 h | < 4.00 |
| CC(C)C[C@H](NC(=O)[C@H](Cc1ccccc1)NC(=O)c1cnccn1)B(O)O | T84 | ATP luminescence |  | 7.74 |
| CC(=NN=c1sc(N=Nc2ccccc2)c(C)n1C)c1c(O)c2ccccc2oc1=O | human Skin fibroblast | MTT | 48 h | < 4.00 |
| Cn1ncnc1[C@H]1c2n[nH]c(=O)c3cc(F)cc(c23)N[C@@H]1c1ccc(F)cc1 | MB002 |  | 7 days | 8.43 |
| Oc1ccc(Nc2nc(-c3ccc(Cl)cc3)cs2)cc1 | WM278 | MTS | 72 h | 4.63 |
| COc1cc(Nc2nccc(-c3cnn4nc(OC)ccc34)n2)cc(C(F)(F)F)c1 | T84 | ATP luminescence |  | 5.89 |
